Reference: ChEMBL document CHEMBL4385657, “A fragment-like approach to PYCR1 inhibition” (Bioorg Med Chem Lett, 2019)
Calls of active or inactive are those of the source. The calls are words filed in the database; no cut-off is given here.

Experiments:
[1] = biological target: T1, Pyrroline-5-carboxylate reductase 1, mitochondrial (Homo sapiens, UniProt P32322); experiment: Inhibition of 6x-His-tagged and SUMO tagged human PYCR1 expressed in Escherichia coli BL21 (DE3) cells assessed as reduction in NADH oxidation incubated for 1 hr
T1 sequence (P32322 whole entry): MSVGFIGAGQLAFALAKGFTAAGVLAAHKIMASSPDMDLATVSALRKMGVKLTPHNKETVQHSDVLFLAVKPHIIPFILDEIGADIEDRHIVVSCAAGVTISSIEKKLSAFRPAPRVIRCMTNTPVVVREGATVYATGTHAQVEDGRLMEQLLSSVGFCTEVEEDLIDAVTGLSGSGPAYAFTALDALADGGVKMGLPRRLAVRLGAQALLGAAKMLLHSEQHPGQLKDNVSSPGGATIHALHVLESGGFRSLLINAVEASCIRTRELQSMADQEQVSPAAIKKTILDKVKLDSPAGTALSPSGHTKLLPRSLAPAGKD

[2] = test system: SUM-159-PT; experiment: Effect on phenylalanine content in human SUM159PT cells at 100 uM by LC-MS analysis relative to control; format: functional, cell-based
In short: (§1)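 Human breast cancer SUM-159-PT cells were incubated with test agent at 1, 5, 20 and 100 µM (or at 100 µM alone). The cells were then lysed, and proline and the essential amino acids were quantified by LC-MS. Each amino acid level was compared against an untreated control culture.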

[3] = test system: SUM-159-PT; experiment: Effect on valine content in human SUM159PT cells at 100 uM by LC-MS analysis relative to control; format: functional, cell-based; in short: as §1
[4] = test system: SUM-159-PT; experiment: Effect on leucine content in human SUM159PT cells at 100 uM by LC-MS analysis relative to control; format: functional, cell-based; in short: as §1
[5] = test system: SUM-159-PT; experiment: Effect on methionine content in human SUM159PT cells at 100 uM by LC-MS analysis relative to control; format: functional, cell-based; in short: as §1
[6] = test system: SUM-159-PT; experiment: Effect on isoleucine content in human SUM159PT cells at 100 uM by LC-MS analysis relative to control; format: functional, cell-based; in short: as §1
[7] = test system: SUM-159-PT; experiment: Effect on tryptophan content in human SUM159PT cells at 100 uM by LC-MS analysis relative to control; format: functional, cell-based; in short: as §1
[8] = test system: SUM-159-PT; experiment: Effect on phenylalanine content in human SUM159PT cells at 1 to 100 uM by LC-MS analysis relative to control; format: ADME, cell-based; in short: as §1
[9] = test system: SUM-159-PT; experiment: Effect on tryptophan content in human SUM159PT cells at 1 to 100 uM by LC-MS analysis relative to control; format: ADME, cell-based; in short: as §1
[10] = test system: SUM-159-PT; experiment: Effect on isoleucine content in human SUM159PT cells at 1 to 100 uM by LC-MS analysis relative to control; format: ADME, cell-based; in short: as §1
[11] = test system: SUM-159-PT; experiment: Toxicity in human SUM159PT cells assessed as reduction in cell viability at 100 uM; format: cell-based
[12] = test system: SUM-159-PT; experiment: Effect on methionine content in human SUM159PT cells at 1 to 100 uM by LC-MS analysis relative to control; format: ADME, cell-based; in short: as §1
[13] = test system: SUM-159-PT; experiment: Effect on valine content in human SUM159PT cells at 1 to 100 uM by LC-MS analysis relative to control; format: ADME, cell-based; in short: as §1
[14] = test system: SUM-159-PT; experiment: Effect on leucine content in human SUM159PT cells at 1 to 100 uM by LC-MS analysis relative to control; format: ADME, cell-based; in short: as §1
[15] = biological target: T2, Amine oxidase [flavin-containing] B (Homo sapiens, UniProt P27338); experiment: Inhibition of MAOB (unknown origin)
T2 sequence (P27338 whole entry): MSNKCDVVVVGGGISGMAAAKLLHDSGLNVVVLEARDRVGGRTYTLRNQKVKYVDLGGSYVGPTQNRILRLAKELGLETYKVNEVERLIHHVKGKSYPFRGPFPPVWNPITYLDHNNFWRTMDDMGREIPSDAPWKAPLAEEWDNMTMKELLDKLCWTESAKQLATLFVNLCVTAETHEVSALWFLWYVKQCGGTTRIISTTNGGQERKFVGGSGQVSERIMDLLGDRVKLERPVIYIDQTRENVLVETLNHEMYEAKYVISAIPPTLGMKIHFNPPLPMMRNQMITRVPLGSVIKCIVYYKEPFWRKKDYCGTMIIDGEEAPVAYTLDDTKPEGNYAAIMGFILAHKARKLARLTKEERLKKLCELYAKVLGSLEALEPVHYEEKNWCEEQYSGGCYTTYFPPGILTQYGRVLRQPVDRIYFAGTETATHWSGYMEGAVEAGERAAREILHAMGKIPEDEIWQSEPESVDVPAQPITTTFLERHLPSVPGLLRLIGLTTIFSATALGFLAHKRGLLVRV

Row | Compound | IC50 [1] [µM] | further results
1 | CNCc1ccc(Br)cc1 | 161 | –
2 | C#CCN(C)Cc1ccc(Cl)cc1Br | 66 | –
3 | C#CCN(Cc1ccc(Br)cc1)Cc1ccc(Br)cc1 | 92 | –
4 | C#CCN(C)Cc1ccc(Br)cc1Cl | 34 | –
5 | C#CCN(C)Cc1ccc(Br)cc1F | 42 | –
6 | C#CCN(C)Cc1ccc(Br)cc1C | 38 | –
7 | C#CCN(C)Cc1ccc(Br)cc1Br | 228 | –
8 | CN(Cc1ccccc1)Cc1ccc(Br)cc1 | > 500 | –
9 | C#CCN(C)Cc1ccc(F)cc1Br | > 500 | –
10 | C#CCN1Cc2ccc(Br)cc2C1 | > 500 | –
11 | C#CCN(CC(=O)OC(C)(C)C)Cc1ccc(Br)cc1 | > 500 | –
12 | C#CCN1CCc2cc(Br)ccc2C1 | > 500 | –
13 | C#CCN(C)Cc1ccc(OC)cc1OC | > 500 | –
14 | CN(CC#Cc1ccccc1)Cc1ccc(Br)cc1 | 71 | –
15 | C#CCN(C)CCc1ccc(Br)cc1 | > 500 | –
16 | C#CCN(C)Cc1ccccc1[N+](=O)[O-] | > 500 | –

Row | Compound | IC50 [1] [µM] | further results
17 | C#CCN(C)Cc1ccc(Br)cc1 | – | Activity [8]: Non-Toxic; Activity [9]: Non-Toxic; Activity [10]: Non-Toxic; Activity [11]: Non-Toxic; Activity [12]: Non-Toxic; Activity [13]: Non-Toxic; Activity [14]: Non-Toxic; IC50 [15]: 0.3 µM
18 | C#CCN(C)Cc1c(Cl)cccc1Cl | > 500 | –
19 | C#CCN(C)Cc1cc(Cl)cc(Cl)c1 | > 500 | –
20 | C#CCN(Cc1ccc(Br)cc1)S(C)(=O)=O | > 500 | –
21 | C#CCN(Cc1ccc(Br)cc1)CC1CC1 | > 500 | –
22 | C#CCN(C)Cc1cc(C)no1 | > 500 | –
23 | C#CCN(C)Cc1ccc(Br)cc1OC | 21 | –
24 | C#CCN(CCC=C)Cc1ccc(Br)cc1 | > 500 | –
25 | C=CCN(C)Cc1ccc(Br)cc1 | > 500 | –
26 | C#CCN(C)Cc1ccccc1Br | 200 | –
27 | C#CCN(C)Cc1cc(Br)cs1 | > 500 | –
28 | C#CCN(C)Cc1ccc(Cl)cc1Cl | 9.2 | –
29 | C#CCNCc1ccc(Br)cc1 | 99 | –
30 | CN(Cc1ccc(Br)cc1)CC1CC1 | > 500 | –
31 | C#CCN(Cc1ccc(Br)cc1)Cc1cc(C)no1 | 100 | –

Continued, in another order:

Row | IC50 [1] [µM] | Compound | further results
32 | 43 | C#CCN(C)Cc1ccc([N+](=O)[O-])cc1 | –
33 | 13 | C#CCN(C)Cc1ccc(Cl)cc1 | –
34 | 52 | C#CCN(C)Cc1cccc(Cl)c1 | –
35 | 55 | C#CCN(C)Cc1ccc(C)cc1C | –
36 | 276 | C#CCN(C)Cc1cccc(Br)c1 | –
37 | 311 | C#CCN(C)Cc1ccc(F)cc1 | –
38 | > 500 | C#CCCN(C)Cc1ccc(Br)cc1 | –
39 | 40 | C#CCN(C)Cc1ccc(C)cc1 | –
40 | 211 | C#CCN(C)Cc1ccc(-c2ccc(F)cc2)cc1 | –
41 | 21 | C#CCN(C)Cc1ccc2ccccc2c1 | –
42 | 315 | C#CCN(C)Cc1ccc(-c2ccccc2)cc1 | –
43 | 13.6 | C#CCN(C)Cc1ccc(Cl)c(Cl)c1 | –
44 | 316 | C#CCN(C)C(C)c1ccc(Br)cc1 (centres undefined) | –
45 | 184 | C#CCN(C)Cc1ccc(C(C)=O)cc1 | –
46 | 394 | C#CCN(C)Cc1cccc([N+](=O)[O-])c1 | –
47 | 198 | C#CCN(C)Cc1ccccc1 [PARGYLINE] | Activity [2]: inactive; Activity [3]: inactive; Activity [4]: inactive; Activity [5]: inactive; Activity [6]: inactive; Activity [7]: inactive
48 | 65 | C#CCN(C)Cc1ccc(C(F)(F)F)cc1 | –
49 | 142 | C#CCN(C)Cc1ccc(C(C)C)cc1 | –
50 | 43 | C#CCN(C)Cc1ccc(Cl)c(C(F)(F)F)c1 | –
51 | 16 | CC#CCN(C)Cc1ccc(Br)cc1 | –
52 | 394 | C#CC(C)N(C)Cc1ccc(Br)cc1 (centres undefined) | –
53 | > 500 | C#CCN(C)Cc1ccc(C#N)cc1 | –
54 | > 500 | C#CCN(Cc1ccc(Br)cc1)C(C)C | –
55 | 9.7 | C#CCN(C)Cc1ccc(I)cc1 | –
56 | > 500 | C#CCN(Cc1ccc(Br)cc1)C(C)=O | –
57 | 139 | C#CCN(C)Cc1ccccc1Cl | –
58 | 38 | C#CCN(C)Cc1ccc(OC)cc1 | –
59 | > 500 | C#CCN(CCC)Cc1ccc(Br)cc1 | –
60 | 58 | C#CCN(CC)Cc1ccc(Br)cc1 | –
61 | 337 | CCCN(C)Cc1ccc(Br)cc1 | –
